{
  "source": "ChEMBL document CHEMBL5532692",
  "about": "“Structure-based virtual screening of unbiased and RNA-focused libraries to identify new ligands for the HCV IRES model system” (RSC Med Chem, 2024)",
  "note": "pEC50, pKd: −log10 of the molar value.",
  "data": [
    {"tested_on": "Internal ribosome entry site (IRES)", "test": "Binding affinity to HCV IRES subdomain IIa RNA", "details": "Hepacivirus hominis; dose 0.001-1000 µM", "values": [
      {"compound": "NC1=NC(c2ccccc2)n2c(nc3ccccc32)N1", "note": "(stereo unspecified)", "Activity": "Dose-Dependent Effect"},
      {"compound": "NC1=Nc2nc3ccccc3n2C(C2CC2)N1", "note": "(stereo unspecified)", "Activity": "Dose-Dependent Effect"},
      {"compound": "COc1cccc(C2NC(N)=Nc3nc4ccccc4n32)c1", "note": "(stereo unspecified)", "Activity": "Dose-Dependent Effect"}
    ]},
    {"molecular_target": "Internal ribosome entry site (IRES)", "test": "Binding affinity to HCV IRES subdomain IIa RNA assessed as reduction in FRET signal by FRET assay", "format": "nucleic-acid assay, Hepacivirus hominis", "details": "not given", "outline": "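Two-stranded HCV IRES IIa RNA, 5'-Cy3 on one strand and 5'-Cy5 on the other, annealed at 75 °C then cooled to room temperature for at least 20 min in 10 mM HEPES pH 7.0, 2 mM MgCl2. RNA at 100 nM with compound; excitation 480 nm, Cy5 emission 670 nm. Dose–response 1 mM to 100 nM in 3.16-fold steps, 2% DMSO final. EC50 from at least triplicates.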", "values": [
      {"compound": "NC1=NC(c2cn[nH]c2-c2cccc(O)c2)n2c(nc3ccccc32)N1", "note": "(stereo unspecified)", "pEC50": "≤ 3.00"}
    ]},
    {"molecular_target": "Internal ribosome entry site (IRES)", "test": "Binding affinity to HCV IRES subdomain IIa RNA assessed as dissociation constant by MST assay", "format": "nucleic-acid assay, Hepacivirus hominis", "details": "not given", "outline": "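Same two-stranded IIa RNA, Cy5-labelled, annealed at 75 °C then cooled to room temperature for at least 20 min in 10 mM HEPES pH 7.0, 2 mM MgCl2. Used at 30 nM with compound from 1 mM (or 316/100 μM if solubility-limited) to 0.01 μM in 3.16-fold steps, 2% DMSO final. Thermophoresis read after 18 s laser on-time. KD from triplicates.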", "values": [
      {"compound": "CNC(=N)Nc1nc(C)c2ccc(OC)cc2n1", "pKd": 4.06},
      {"compound": "N=C(N)NC(=O)c1nc(Cl)c(N)nc1N", "note": "[AMILORIDE]", "pKd": "≤ 4.00"},
      {"compound": "CC(C)NCC(O)COc1ccc2[nH]cc(CCN)c2c1", "note": "(stereo unspecified)", "pKd": 3.87},
      {"compound": "CCOc1ccc2c(C)nc(NC(=N)N)nc2c1", "pKd": 3.72},
      {"compound": "COc1ccc2c(C)nc(NC(=N)N)nc2c1", "pKd": 3.87},
      {"compound": "Nc1cc(-c2ccc3[nH]ncc3c2)c2cc[nH]c2n1", "pKd": "≤ 4.30"},
      {"compound": "NC1=NC(c2cn[nH]c2-c2cccc(O)c2)n2c(nc3ccccc32)N1", "note": "(stereo unspecified)", "pKd": "≤ 4.00"}
    ]}
  ]
}
